According to ChEMBL document CHEMBL2321840, “Synthesis and structure-activity relationships of indazole arylsulfonamides as allosteric CC-chemokine receptor 4 (CCR4) antagonists” (J Med Chem, 2013):
Converted amounts (≈) assume the structure as drawn.

Tests used:
[1] = Equilibrium solubility of the compound in simulated gastric fluid at pH 1.6 after 24 hrs by HPLC analysis; type: physicochemical
How it was run: (§1)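 Solid compound was equilibrated 24 h in the stated medium: water, SGF pH 1.6, FeSSIF pH 6.5, FaSSIF pH 6.5 or saline. Dissolved compound was quantified by HPLC.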

[2] = Volume of distribution at steady state in CD rat at 1 mg/kg, iv and 1 mg/kg, po; type: ADME, organism-based; conditions: in vivo, read-out: Vdss
How it was run: (§2)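 CD rat pharmacokinetics, with compounds given as solutions in DMSO–PEG200–H₂O (5:45:50); one analogue used a 10:40:50 ratio.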

[3] = Lipophilicity, log D of the compound by chromatographic analysis; type: physicochemical
How it was run: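 Chromatographic log D measured at pH 7.4.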

[4] = Equilibrium solubility of the compound in fed-state simulated intestinal fluid at pH 6.5 after 24 hrs by HPLC analysis; type: physicochemical; how it was run: as §1
[5] = Equilibrium solubility of the compound in water after 24 hrs by HPLC analysis; type: physicochemical; how it was run: as §1
[6] = Kinetic solubility of the compound by chemiluminescent nitrogen detection assay; type: physicochemical; conditions: read-out: Kinetic_solubility
[7] = biological target: T1, C-C chemokine receptor type 4 (Homo sapiens, UniProt P51679); assay: Antagonist activity at human recombinant CCR4 receptor expressed in CHO cell membranes by [35S]GTPgammaS binding assay; type: functional
T1 sequence (P51679 whole entry): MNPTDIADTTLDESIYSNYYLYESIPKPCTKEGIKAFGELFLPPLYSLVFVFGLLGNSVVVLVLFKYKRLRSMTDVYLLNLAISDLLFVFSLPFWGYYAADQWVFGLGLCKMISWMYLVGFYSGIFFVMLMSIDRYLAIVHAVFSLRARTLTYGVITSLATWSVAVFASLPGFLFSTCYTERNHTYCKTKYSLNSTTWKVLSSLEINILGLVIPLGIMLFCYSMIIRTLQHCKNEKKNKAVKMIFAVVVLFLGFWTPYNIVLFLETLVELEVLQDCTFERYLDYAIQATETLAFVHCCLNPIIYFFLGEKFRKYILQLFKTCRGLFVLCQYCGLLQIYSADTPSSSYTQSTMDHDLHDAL

[8] = Equilibrium solubility of the compound in fasted-state simulated intestinal fluid at pH 6.5 after 24 hrs by HPLC analysis; type: physicochemical; how it was run: as §1
in vivo [9] = conditions: CD, rat, iv, 1 mg/kg
in vivo [10] = conditions: CD, rat, iv, 1 mg/kg; remark: listed apart in the source
[11] = Oral bioavailability in CD rat at 1 mg/kg; type: ADME, organism-based; conditions: in vivo; how it was run: as §2
[12] = biological target: T1, C-C chemokine receptor type 4; assay: Antagonist activity at CCR4 receptor in human whole blood assessed as F-actin polymerization after 30 mins by FACS-based flow cytometric analysis; conditions: read-out: pA2 (converted)
Canis familiaris [13] = assay: Volume of distribution at steady state in Beagle dog at 0.5 mg/kg, iv; type: ADME, organism-based, Canis lupus familiaris; design: dose 0.5 mg/kg, route intravenous; conditions: in vivo
Canis familiaris [14] = species: Canis familiaris; conditions: dog, in vivo, iv, 0.5 mg/kg
[15] = Plasma protein binding in human by equilibrium dialysis technique; type: ADME, cell-free; conditions: read-out: PPB (converted)
How it was run: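 Rapid equilibrium dialysis in CD rat, beagle dog or human plasma, with compound at a nominal 1 μg/mL; n = 3.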

Row | Compound | solubility thermodynamic at 24 h [1] [µg/mL] | Vd [2] [L/kg] | chromatographic logD [3] | solubility thermodynamic at 24 h [4] [µg/mL] | solubility thermodynamic at 24 h [5] [µg/mL] | solubility kinetic [6] [µg/mL] | IC50 [7] [nM] | solubility thermodynamic at 24 h [8] [µg/mL] | clearance (in vivo [9]) [mL/min/kg] | half-life (in vivo [10]) [h] | bioavailability [11] [%] | Kb [12] [nM] | Vdss (Canis familiaris [13]) [L/kg] | t1/2 (Canis familiaris [14]) [h] | fraction unbound [15]
1 | COc1cc(F)cc2c1c(NS(=O)(=O)c1ccc(Cl)s1)nn2Cc1cccc(CNC(=O)C(C)(C)O)c1 | 1 (≈ 1.76 µM) | 1.5 | 4.2 | 33 (≈ 58.2 µM) | 32 (≈ 56.4 µM) | ≥ 198 | 15.8 | 36 (≈ 63.5 µM) | 19 | 1.8 | 90 | 631 | – | – | –
2 | COc1cccc2c1c(NS(=O)(=O)c1ccc(Cl)s1)nn2Cc1cccc(CNC(=O)[C@@H]2CCCCN2)c1 | – | 2.6 | 3.3 | – | – | ≥ 220 | 15.8 | – | 29 | 3 | < 1 | 126 | 11 | 0.95 | 0.078
